Data: ChEMBL document CHEMBL3525963, “Tissue distribution and elimination of [14C]apixaban in rats” (Drug Metab Dispos, 2011)

Tests used:
Conditions in all cases: in vivo
Spleen [1] = experiment: Biodistribution in male Sprague-Dawley rat spleen at 5 mg/kg, po administered as single dose measured after 1 hr; type: ADME, organism-based; set-up: dose 5 mg/kg, dosed compound name [14C]-apixaban, route oral
Summary of the method: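 [14C]apixaban (1.0 mg/mL, 20 μCi/mL) in 0.5% Tween 80 in Labrafil, given by oral gavage at 100 μCi/kg to male rats (225-252 g) fasted overnight through 4 h post-dose. One rat per time point. Carcasses frozen in hexane/dry ice and cut into 40 µm sagittal sections. QWBA read on phosphor plates against [14C]glucose standards, reported as µg eq/g. LLOQ 0.037 µg eq/g.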

Thymus [2] = experiment: Biodistribution in pregnant Sprague-Dawley rat thymus at 5 mg/kg, po administered as single dose measured after 1 hr; type: ADME, organism-based; set-up: dose 5 mg/kg, dosed compound name [14C]-apixaban, route oral
Muscle tissue = experiment: Biodistribution in pregnant Sprague-Dawley rat muscle at 5 mg/kg, po administered as single dose measured after 1 hr; type: ADME, organism-based; set-up: dose 5 mg/kg, dosed compound name [14C]-apixaban, route oral
Thymus [3] = experiment: Biodistribution in female Sprague-Dawley rat thymus at 5 mg/kg, po administered as single dose measured after 72 hrs; type: ADME, organism-based; set-up: dose 5 mg/kg, dosed compound name [14C]-apixaban, route oral
Summary of the method: (§1)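 Quantitative whole-body autoradiography was run after a single 5 mg/kg (100 μCi/kg) oral gavage to fasted female or pregnant SD rats, one rat per time point. Carcasses were frozen in hexane/dry ice, and 40 µm sagittal sections were dried at −20°C for at least 48 h. Sections were exposed to a phosphor plate alongside [14C]glucose standards (0.001–6.5 µCi/g). Results are µg eq/g, with LLOQ 0.037 µg eq/g.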

Adrenal gland [4] = experiment: Biodistribution in pregnant Sprague-Dawley rat adrenal gland at 5 mg/kg, po administered as single dose measured after 48 hrs; type: ADME, organism-based; set-up: dose 5 mg/kg, dosed compound name [14C]-apixaban, route oral
Summary of the method: (§2)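 Fasted pregnant SD rats (n=6, 270-319 g) each received one oral gavage dose of [14C]apixaban, 5 mg/kg (100 μCi/kg), in 0.5% Tween 80/Labrafil. One rat was killed at each of 0.5, 1, 4, 8, 24 and 48 h. Carcasses were frozen in hexane/dry ice, cut into 40 µm sagittal sections, exposed to phosphor plates and quantified against [14C]glucose standards as µg eq/g. LLOQ was 0.037 µg eq/g.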

Heart [5] = experiment: Biodistribution in pregnant Sprague-Dawley rat heart at 5 mg/kg, po administered as single dose measured after 1 hr; type: ADME, organism-based; set-up: dose 5 mg/kg, dosed compound name [14C]-apixaban, route oral
Rattus norvegicus [6] = experiment: Biodistribution in female Sprague-Dawley rat kidney cortex at 5 mg/kg, po administered as single dose measured after 72 hrs; type: ADME, organism-based; set-up: dose 5 mg/kg, dosed compound name [14C]-apixaban, route oral; summary of the method: as §1
Blood [7] = experiment: Biodistribution in female Sprague-Dawley rat blood at 5 mg/kg, po administered as single dose measured after 8 hrs; type: ADME, organism-based; set-up: dose 5 mg/kg, dosed compound name [14C]-apixaban, route oral
Summary of the method: (§3)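 [¹⁴C]Apixaban given by oral gavage at 5 mg/kg (100 μCi/kg) in 0.5% Tween 80 in Labrafil (1.0 mg/mL dosing solution) to rats fasted overnight through 4 h post-dose. One rat per time point; carcass frozen in hexane/dry ice. Quantitative whole-body autoradiography used 40 µm sagittal sections and a phosphor imaging plate calibrated with [¹⁴C]glucose standards (0.001–6.5 μCi/g). Read-out in µg eq apixaban/g; LLOQ 0.037 μg eq/g.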

Blood [8] = experiment: Biodistribution in male Sprague-Dawley rat blood at 5 mg/kg, po administered as single dose measured after 24 hrs; type: ADME, organism-based; set-up: dose 5 mg/kg, dosed compound name [14C]-apixaban, route oral
Summary of the method: (§4)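 Fasted male SD rats (225-252 g) each received one oral gavage dose of [14C]apixaban, 5 mg/kg (100 μCi/kg), in 0.5% Tween 80/Labrafil vehicle. One rat was killed per time point, from 0.5 to 168 h. Frozen carcasses were cut into 40 µm sagittal whole-body sections and read by QWBA phosphor imaging against [14C]glucose calibrants. Results are in µg apixaban eq/g; BLQ <0.037 µg eq/g.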

Rattus norvegicus [9] = experiment: Biodistribution in male Sprague-Dawley rat brown fat at 5 mg/kg, po administered as single dose measured after 72 hrs; type: ADME, organism-based, Brown adipose tissue; set-up: dose 5 mg/kg, dosed compound name [14C]-apixaban, route oral; summary of the method: as §4
Rattus norvegicus [10] = experiment: Biodistribution in female Sprague-Dawley rat bone marrow at 5 mg/kg, po administered as single dose measured after 24 hrs; type: ADME, organism-based; set-up: dose 5 mg/kg, dosed compound name [14C]-apixaban, route oral; summary of the method: as §1
Thymus [11] = experiment: Biodistribution in pregnant Sprague-Dawley rat thymus at 5 mg/kg, po administered as single dose measured after 24 hrs; type: ADME, organism-based; set-up: dose 5 mg/kg, dosed compound name [14C]-apixaban, route oral
Summary of the method: (§5)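 Pregnant SD rats (270-319 g) were fasted overnight and given one oral gavage of 5 mg/kg (100 μCi/kg) in 0.5% Tween 80 in Labrafil. One rat was euthanized per time point (0.5, 1, 4, 8, 24, 48 h) and the carcass frozen. 40 µm sagittal sections were phosphor-imaged against [14C]glucose standards and results reported as µg eq/g; LLOQ 0.037 µg eq/g.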

Heart [12] = experiment: Biodistribution in female Sprague-Dawley rat heart at 5 mg/kg, po administered as single dose measured after 1 hr; type: ADME, organism-based; set-up: dose 5 mg/kg, dosed compound name [14C]-apixaban, route oral; summary of the method: as §3
Rattus norvegicus [13] = experiment: Biodistribution in male Sprague-Dawley rat brown fat at 5 mg/kg, po administered as single dose measured after 8 hrs; type: ADME, organism-based, Brown adipose tissue; set-up: dose 5 mg/kg, dosed compound name [14C]-apixaban, route oral
Summary of the method: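 Fasted male rats, 225-252 g, received [14C]apixaban by single oral gavage at 100 μCi/kg in 0.5% Tween 80/Labrafil. One rat was killed per time point and the carcass frozen. Tissue radioactivity was quantified by QWBA (40 µm sagittal sections, phosphor plate, [14C]glucose calibration) as µg eq apixaban/g, with LLOQ 0.037 μg eq/g.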

[14] = Drug excretion in Sprague-Dawley rat feces at 30 mg/kg, po administered as single dose after 0 to 168 hrs
Rattus norvegicus [15] = experiment: Biodistribution in pregnant Sprague-Dawley rat placenta at 5 mg/kg, po administered as single dose measured after 0.5 hrs; type: ADME, organism-based; set-up: dose 5 mg/kg, dosed compound name [14C]-apixaban, route oral
Rattus norvegicus [16] = experiment: Biodistribution in pregnant Sprague-Dawley rat salivary gland at 5 mg/kg, po administered as single dose measured after 24 hrs; type: ADME, organism-based; set-up: dose 5 mg/kg, dosed compound name [14C]-apixaban, route oral; summary of the method: as §5
Spleen [17] = experiment: Biodistribution in female Sprague-Dawley rat spleen at 5 mg/kg, po administered as single dose measured after 4 hrs; type: ADME, organism-based; set-up: dose 5 mg/kg, dosed compound name [14C]-apixaban, route oral; summary of the method: as §3
Rattus norvegicus [18] = experiment: Biodistribution in pregnant Sprague-Dawley rat bone marrow at 5 mg/kg, po administered as single dose measured after 1 hr; type: ADME, organism-based; set-up: dose 5 mg/kg, dosed compound name [14C]-apixaban, route oral
Harderian gland = experiment: Biodistribution in female Sprague-Dawley rat harderian gland at 5 mg/kg, po administered as single dose measured after 0.5 hrs; type: ADME, organism-based; set-up: dose 5 mg/kg, dosed compound name [14C]-apixaban, route oral; summary of the method: as §3
Blood [19] = experiment: Cmax in male Sprague-Dawley rat blood at 5 mg/kg, po administered as single dose; type: ADME, organism-based; set-up: dose 5 mg/kg, dosed compound name [14C]-apixaban, route oral
Summary of the method: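 Fasted male, female or pregnant SD rats received a single oral gavage of 5 mg/kg (100 μCi/kg) in 0.5% Tween 80/Labrafil. One rat was killed per time point, up to 168 h (48 h for pregnant). Blood was collected into K3EDTA. Blood radioactivity came from autoradiogram or LSC data, and Cmax was taken from the concentration-time profile.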

Adrenal gland [20] = experiment: Biodistribution in female Sprague-Dawley rat adrenal gland at 5 mg/kg, po administered as single dose measured after 0.5 hrs; type: ADME, organism-based; set-up: dose 5 mg/kg, dosed compound name [14C]-apixaban, route oral; summary of the method: as §3
Blood [21] = experiment: Biodistribution in pregnant Sprague-Dawley rat blood at 5 mg/kg, po administered as single dose measured after 48 hrs; type: ADME, organism-based; set-up: dose 5 mg/kg, dosed compound name [14C]-apixaban, route oral; summary of the method: as §2
Rattus norvegicus [22] = experiment: Biodistribution in male Sprague-Dawley rat brown fat at 5 mg/kg, po administered as single dose measured after 24 hrs; type: ADME, organism-based, Brown adipose tissue; set-up: dose 5 mg/kg, dosed compound name [14C]-apixaban, route oral; summary of the method: as §4

- Radiolabel recovery (Spleen [1]): 0.32 ugequiv/g
- Radiolabel recovery (Thymus [2]): 0.58 ugequiv/g
- Radiolabel recovery (Muscle tissue): 0.46 ugequiv/g
- Radiolabel recovery (Thymus [3]): Not detected assumed BLQ
- Radiolabel recovery (Heart [5]): 0.93 ugequiv/g
- Radiolabel recovery (Rattus norvegicus [6]): Not detected assumed BLQ
- Radiolabel recovery (Blood [7]): 0.17 ugequiv/g
- Radiolabel recovery (Rattus norvegicus [10]): Not detected assumed BLQ
- Radiolabel recovery (Thymus [11]): Not detected assumed BLQ
- Radiolabel recovery (Heart [12]): 0.54 ugequiv/g
- Radiolabel recovery (Rattus norvegicus [13]): 0.07 ugequiv/g
- Radiolabel recovery [14]: 74%
- Radiolabel recovery (Rattus norvegicus [15]): 1.02 ugequiv/g
- Radiolabel recovery (Rattus norvegicus [16]): Not detected assumed BLQ
- Radiolabel recovery (Spleen [17]): 0.45 ugequiv/g
- Radiolabel recovery (Rattus norvegicus [18]): 0.33 ugequiv/g
- Radiolabel recovery (Harderian gland): 0.4 ugequiv/g
- Cmax (Blood [19]): 1180 ngequiv/g
- Radiolabel recovery (Adrenal gland [20]): 0.56 ugequiv/g
- Radiolabel recovery (Blood [21]): Not detected assumed BLQ
Compound: COc1ccc(-n2nc(C(N)=O)c3c2C(=O)N(c2ccc(N4CCCC[14C]4=O)cc2)CC3)cc1
- Radiolabel recovery (Adrenal gland [4]): Not sampled as not visualised in autoradiograph
- Radiolabel recovery (Blood [8]): Not sampled as not visualised in autoradiograph
- Radiolabel recovery (Rattus norvegicus [9]): Not sampled as not visualised in autoradiograph
- Radiolabel recovery (Rattus norvegicus [22]): Not sampled as not visualised in autoradiograph
